Assay [1] has as its target 72 kDa type IV collagenase (Homo sapiens, UniProt P08253). The experiment in a line: Inhibition of MMP2. The gist of the method: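 Gelatinase A enzyme, synthetic substrate and inhibitor dissolved together in 50 mmol/L sodium borate, pH 8.5, and incubated 30 min at 37 °C. 0.03% TNBS then added and incubated a further 20 min. Absorbance read at 450 nm.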
Assay [2] in a line: Inhibition of aminopeptidase N. In a few lines:
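Porcine kidney microsomal aminopeptidase, 4 µg/mL final, preincubated 30 min at room temperature with inhibitor. Inhibitor solutions made in assay buffer and adjusted to pH 7.5. Substrate L-Leu-p-nitroanilide in 50 mM PBS, pH 7.2, at 37 °C; hydrolysis followed as absorbance change at 405 nm. IC50 determined.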

Structures are written as SMILES.

In ChEMBL document CHEMBL1150360, “Design, synthesis, and QSAR studies of novel lysine derives as amino-peptidase N/CD13 inhibitors” (Bioorg Med Chem, 2008) one finds IC50 and pIC50 data, which are given here for 21 compounds.

Sequence of 72 kDa type IV collagenase (P08253 whole entry): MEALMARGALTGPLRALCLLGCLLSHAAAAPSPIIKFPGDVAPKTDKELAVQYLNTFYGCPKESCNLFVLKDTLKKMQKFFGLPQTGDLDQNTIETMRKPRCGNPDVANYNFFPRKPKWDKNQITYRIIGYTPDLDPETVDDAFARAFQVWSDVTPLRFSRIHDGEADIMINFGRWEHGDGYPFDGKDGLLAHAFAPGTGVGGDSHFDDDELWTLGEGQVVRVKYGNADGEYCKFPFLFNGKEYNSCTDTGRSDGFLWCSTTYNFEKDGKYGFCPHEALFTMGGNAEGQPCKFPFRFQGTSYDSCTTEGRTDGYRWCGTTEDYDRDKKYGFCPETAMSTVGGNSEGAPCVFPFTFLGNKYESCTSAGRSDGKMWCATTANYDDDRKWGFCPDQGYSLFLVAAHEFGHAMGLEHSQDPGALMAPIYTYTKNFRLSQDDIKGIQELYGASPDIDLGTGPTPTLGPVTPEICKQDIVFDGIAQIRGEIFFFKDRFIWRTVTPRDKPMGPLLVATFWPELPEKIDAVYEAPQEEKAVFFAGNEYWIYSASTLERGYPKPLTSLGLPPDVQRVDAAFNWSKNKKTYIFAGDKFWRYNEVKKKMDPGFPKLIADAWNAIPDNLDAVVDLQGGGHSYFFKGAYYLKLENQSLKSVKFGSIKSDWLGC

In the case of `O=C(NCCCC[C@H](NC(=O)c1ccc(Br)cc1)C(=O)NO)OCc1ccccc1`, the IC50 in assay [1] turned out to be 9.94 µM; in assay [2], 112 µM. In assay [2], this compound gave a pIC50 of 3.95.

The compound `O=C(NCCCC[C@H](NC(=O)c1ccc(Cl)cc1Cl)C(=O)O)OCc1ccccc1` had a concentration for half-maximal inhibition (IC50) in assay [1] of 17.8 µM. In assay [2], this compound gave an IC50 of 127 µM and a pIC50 of 3.9.

`O=C(NCCCC[C@H](NC(=O)c1cccc([N+](=O)[O-])c1)C(=O)NO)OCc1ccccc1`: the IC50 was found to be 11.7 µM in assay [1] and 95.8 µM in assay [2]. In assay [2], this compound registered a pIC50 of 4.02.

In turn, `O=C(NCCCC[C@H](NC(=O)c1cccs1)C(=O)O)OCc1ccccc1` registered an IC50 in assay [1] of 12.7 µM. In assay [2], this compound showed an IC50 of 1250 µM and a pIC50 of 2.9.

In the case of `O=C(NCCCC[C@H](NC(=O)c1ccncc1)C(=O)O)OCc1ccccc1`, half-maximal inhibition in assay [1] (IC50) required 8.76 µM. In assay [2], this compound had an IC50 of 292 µM and a pIC50 of 3.54.

`CC(C)C[C@H](NC(=O)[C@@H](O)[C@H](N)Cc1ccccc1)C(=O)O` [UBENIMEX]: the concentration for half-maximal inhibition (IC50) in assay [1] was determined as 22 µM; in assay [2], 15.5 µM.

With `O=C(NCCCC[C@H](NC(=O)c1ccncc1)C(=O)NO)OCc1ccccc1`, in assay [1], the concentration for half-maximal inhibition (IC50) worked out at 25.5 µM. In assay [2], this compound gave an IC50 of 91.2 µM and a pIC50 of 4.04.

Regarding `O=C(NCCCC[C@H](NC(=O)c1cccnc1)C(=O)NO)OCc1ccccc1`, in assay [1], inhibition was half-maximal at 8 µM (IC50). In assay [2], this compound registered an IC50 of 94.3 µM and a pIC50 of 4.03.

With `O=C(NCCCC[C@H](NC(=O)c1ccc(Cl)cc1Cl)C(=O)NO)OCc1ccccc1`, inhibition in assay [1] was half-maximal at 170 µM (IC50). In assay [2], this compound had an IC50 of 13.2 µM and a pIC50 of 4.88.

For `O=C(NCCCC[C@H](NC(=O)c1cccnc1)C(=O)O)OCc1ccccc1`, the IC50 in assay [1] amounted to 3.14 µM. In assay [2], the IC50 came to 167 µM and the pIC50 amounted to 3.78.

Regarding `O=C(/C=C/c1ccccc1)N[C@@H](CCCCNC(=O)OCc1ccccc1)C(=O)O`, the IC50 in assay [1] worked out at 50.5 µM; in assay [2] it was 215 µM. The same compound registered a pIC50 in assay [2] of 3.67.

Consider `O=C(NCCCC[C@H](NC(=O)c1cccc([N+](=O)[O-])c1)C(=O)O)OCc1ccccc1`, for which the IC50 in assay [1] stood at 7.48 µM. For the same compound, in assay [2], the midpoint of inhibition, the IC50, lay at 111 µM and the pIC50 is reported as 3.96.

For `O=C(NCCCC[C@H](NC(=O)c1ccc([N+](=O)[O-])cc1)C(=O)O)OCc1ccccc1`, in assay [1], half-maximal inhibition (IC50) required 19.2 µM. In assay [2], this compound yielded an IC50 of 202 µM and a negative-log IC50 (pIC50) of 3.69.

As to `O=C(NCCCC[C@H](NC(=O)c1cccs1)C(=O)NO)OCc1ccccc1`, the IC50 is 12.6 µM in assay [1] and 159 µM in assay [2]. The compound further registered a pIC50 in assay [2] of 3.8.

With `O=C(/C=C/c1ccccc1)N[C@@H](CCCCNC(=O)OCc1ccccc1)C(=O)NO`, in assay [1], the IC50 was 3.54 µM. In assay [2], this compound gave an IC50 of 570 µM and a pIC50 of 3.24.

Regarding `O=C(NCCCC[C@H](NC(=O)c1cnccn1)C(=O)NO)OCc1ccccc1`, the IC50 in assay [1] worked out at 14.3 µM; in assay [2] it was 97 µM. Further, the pIC50 in assay [2] amounted to 4.01.

In the case of `O=C(NCCCC[C@H](NC(=O)c1ccco1)C(=O)O)OCc1ccccc1`, the figures for the IC50 in assay [1] and in assay [2] were 8.49 µM and 1120 µM, respectively. This compound gave a pIC50 in assay [2] of 2.95.

As to `O=C(NCCCC[C@H](NC(=O)c1cnccn1)C(=O)O)OCc1ccccc1`, the IC50 in assay [1] turned out to be 2.93 µM. Also, in assay [2], it took 197 µM to reach half-maximal inhibition (IC50) and the pIC50 is 3.7.

In assay [1], `O=C(NCCCC[C@H](NC(=O)c1ccco1)C(=O)NO)OCc1ccccc1` registered an IC50 of 8.08 µM. Also, in assay [2], the IC50 turned out to be 159 µM and the negative logarithm of the IC50 (pIC50) was determined as 3.8.

Turning to `O=C(NCCCC[C@H](NC(=O)c1ccc(Br)cc1)C(=O)O)OCc1ccccc1`, in assay [1], it took 13.1 µM to reach half-maximal inhibition (IC50). Further, in assay [2], it took 188 µM to reach half-maximal inhibition (IC50) and the pIC50 is given as 3.73.

As for `O=C(NCCCC[C@H](NC(=O)c1ccc([N+](=O)[O-])cc1)C(=O)NO)OCc1ccccc1`, half-maximal inhibition in assay [1] (IC50) was put at 32 µM. Further, in assay [2], the midpoint of inhibition, the IC50, lay at 108 µM and the pIC50 turned out to be 3.97.
